Data from ChEMBL document CHEMBL4138165, “Design, synthesis and biological evaluation of new β-carboline-bisindole compounds as DNA binding, photocleavage agents and topoisomerase I inhibitors” (Eur J Med Chem, 2018).
The source made the active and inactive calls. The calls are words filed in the database; no cut-off is given here.

Legend:
DU-145 [1] = assay: Cell cycle arrest in human DU145 cells assessed as accumulation at S phase at 2 uM after 48 hrs by FACS analysis (reference value: 16.22%); assay type: functional
[2] = molecular target: T1, Topoisomerase I (Bos taurus) (UniProt Q2HPH0); assay: Inhibition of calf thymus DNA topoisomerase 1 at 20 uM using pBR322 DNA as substrate after 30 mins by agarose gel electrophoresis method
T1 sequence (whole entry): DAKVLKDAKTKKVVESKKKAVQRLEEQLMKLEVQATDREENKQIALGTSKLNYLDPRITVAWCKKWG

DU-145 [3] = assay: Cell cycle arrest in human DU145 cells assessed as accumulation at G0/G1 phase at 2 uM after 48 hrs by FACS analysis (reference value: 53.60%); assay type: functional
Calf thymus DNA [4] = assay: Binding affinity to calf thymus double stranded DNA at 20 uM by CD spectroscopic method; assay type: nucleic-acid assay; conditions: Bos taurus
DU-145 [5] = assay: Cell cycle arrest in human DU145 cells assessed as accumulation at G2/M phase at 2 uM after 48 hrs by FACS analysis (reference value: 21.07%); assay type: functional
Calf thymus DNA [6] = assay: Binding affinity to calf thymus double stranded DNA at 15 uM by ostwald viscometer; assay type: nucleic-acid assay; conditions: Bos taurus
MCF7 = assay: Antiproliferative activity against human MCF7 cells after 48 hrs by MTT assay; assay type: functional, cell-based; conditions: MCF7, 48 h
NIH3T3 = assay: Antiproliferative activity against mouse NIH/3T3 cells after 48 hrs by MTT assay; assay type: functional, cell-based; conditions: NIH3T3, 48 h
DU-145 [7] = assay: Cell cycle arrest in human DU145 cells assessed as accumulation at sub-G1 phase at 2 uM after 48 hrs by FACS analysis (reference value: 7.71%); assay type: functional
Calf thymus DNA [8] = assay: Binding affinity to calf thymus double stranded DNA at 25 uM by UV-vis spectroscopic method; assay type: nucleic-acid assay; conditions: Bos taurus
DU-145 [9] = assay: Cell cycle arrest in human DU145 cells assessed as accumulation at G2/M phase at 1 uM after 48 hrs by FACS analysis (reference value: 21.07%); assay type: functional
DU-145 [10] = assay: Cell cycle arrest in human DU145 cells assessed as accumulation at S phase at 1 uM after 48 hrs by FACS analysis (reference value: 16.22%); assay type: functional
DU-145 [11] = assay: Induction of apoptosis in human DU145 cells assessed as late apoptotic cells at 2 uM after 48 hrs by annexin-V/FITC/propidium iodide staining-based FACS analysis (reference value: 4.46%); assay type: functional
DU-145 [12] = assay: Antiproliferative activity against human DU145 cells after 48 hrs by MTT assay; assay type: functional, cell-based; conditions: DU-145, 48 h
DU-145 [13] = assay: Cell cycle arrest in human DU145 cells assessed as accumulation at G0/G1 phase at 1 uM after 48 hrs by FACS analysis (reference value: 53.60%); assay type: functional
Calf thymus DNA [14] = assay: Binding affinity to calf thymus double stranded DNA at 10 uM by spectrofluorimetric method; assay type: nucleic-acid assay; conditions: Bos taurus
DU-145 [15] = assay: Induction of apoptosis in human DU145 cells assessed as necrotic cells at 2 uM after 48 hrs by annexin-V/FITC/propidium iodide staining-based FACS analysis (reference value: 0.49%); assay type: functional
DU-145 [16] = assay: Induction of apoptosis in human DU145 cells assessed as necrotic cells at 1 uM after 48 hrs by annexin-V/FITC/propidium iodide staining-based FACS analysis (reference value: 0.49%); assay type: functional
DU-145 [17] = assay: Induction of apoptosis in human DU145 cells assessed as early apoptotic cells at 2 uM after 48 hrs by annexin-V/FITC/propidium iodide staining-based FACS analysis (reference value: 3.61%); assay type: functional
DNA [18] = assay: Induction of Escherichia coli pBR322 DNA cleavage at 20 uM incubated in dark condition by agarose gel electrophoresis; assay type: nucleic-acid assay
Method in brief: (§1)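 pBR322 plasmid DNA was incubated with 20 µM ligand, either in the dark or under UV-light irradiation for 1 h. Products were separated by gel electrophoresis. Irradiated DNA solution alone served as the control.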

DU-145 [19] = assay: Induction of apoptosis in human DU145 cells assessed as viable cells at 1 uM after 48 hrs by annexin-V/FITC/propidium iodide staining-based FACS analysis (reference value: 91.44%); assay type: functional; conditions: DU-145, 48 h, read-out: Activity
A549 = assay: Antiproliferative activity against human A549 cells after 48 hrs by MTT assay; assay type: functional, cell-based; conditions: A549, 48 h
DU-145 [20] = assay: Induction of apoptosis in human DU145 cells assessed as early apoptotic cells at 1 uM after 48 hrs by annexin-V/FITC/propidium iodide staining-based FACS analysis (reference value: 3.61%); assay type: functional
HeLa = assay: Antiproliferative activity against human HeLa cells after 48 hrs by MTT assay; assay type: functional, cell-based
DU-145 [21] = assay: Induction of apoptosis in human DU145 cells assessed as viable cells at 2 uM after 48 hrs by annexin-V/FITC/propidium iodide staining-based FACS analysis (reference value: 91.44%); assay type: functional; conditions: DU-145, 48 h, read-out: Activity
DU-145 [22] = assay: Induction of apoptosis in human DU145 cells assessed as late apoptotic cells at 1 uM after 48 hrs by annexin-V/FITC/propidium iodide staining-based FACS analysis (reference value: 4.46%); assay type: functional
DNA [23] = assay: Induction of Escherichia coli pBR322 DNA cleavage at 20 uM incubated in presence of UV-light for 1 hr by agarose gel electrophoresis; assay type: nucleic-acid assay; method in brief: as §1
Calf thymus DNA [24] = assay: Binding affinity to calf thymus double stranded DNA assessed as hypochromicity at 10 uM by […] method; assay type: nucleic-acid assay; conditions: Bos taurus
DU-145 [25] = assay: Cell cycle arrest in human DU145 cells assessed as accumulation at sub-G1 phase at 1 uM after 48 hrs by FACS analysis (reference value: 7.71%); assay type: functional

Fc1ccc(-c2nc(C(c3c[nH]c4ccccc34)c3c[nH]c4ccccc34)cc3c2[nH]c2ccccc23)cc1
Activity (DU-145 [1]): 17.41%
inhibition [2]: Active
Activity (DU-145 [3]): 13.58%
Activity (Calf thymus DNA [4]): Active
Activity (DU-145 [5]): 62.86%
Activity (Calf thymus DNA [6]): Active
IC50 (MCF7): 8.5 µM
IC50 (NIH3T3): 140 µM
Activity (DU-145 [7]): 4.93%
Activity (Calf thymus DNA [8]): Active
Activity (DU-145 [9]): 57.46%
Activity (DU-145 [10]): 19.16%
Activity (DU-145 [11]): 5.06%
IC50 (DU-145 [12]): 1.8 µM
Activity (DU-145 [13]): 15.15%
Activity (Calf thymus DNA [14]): Active
Activity (DU-145 [15]): 1.14%
Activity (DU-145 [16]): 0.23%
Activity (DU-145 [17]): 38.28%
Activity (DNA [18]): Not Active
viability at 1 µM (DU-145 [19]): 84.7%
IC50 (A549): 2.04 µM
Activity (DU-145 [20]): 8.49%
IC50 (HeLa): 3.25 µM
viability at 2 µM (DU-145 [21]): 55.5%
Activity (DU-145 [22]): 6.55%
Activity (DNA [23]): Active
Activity (Calf thymus DNA [24]): 10 to 12%
Activity (DU-145 [25]): 6.91%

Cc1ccc(-c2nc(C(c3c[nH]c4ccc(Br)cc34)c3c[nH]c4ccc(Br)cc34)cc3c2[nH]c2ccccc23)cc1
Activity (DU-145 [1]): 19.52%
inhibition [2]: Active
Activity (DU-145 [3]): 15.92%
Activity (Calf thymus DNA [4]): Active
Activity (DU-145 [5]): 57.12%
Activity (Calf thymus DNA [6]): Active
IC50 (MCF7): 5.85 µM
IC50 (NIH3T3): 125 µM
Activity (DU-145 [7]): 6.05%
Activity (Calf thymus DNA [8]): Active
Activity (DU-145 [9]): 22.04%
Activity (DU-145 [10]): 16.37%
Activity (DU-145 [11]): 3.12%
IC50 (DU-145 [12]): 1.86 µM
Activity (DU-145 [13]): 54.58%
Activity (Calf thymus DNA [14]): Active
Activity (DU-145 [15]): 0.47%
Activity (DU-145 [16]): 0.12%
Activity (DU-145 [17]): 32.76%
Activity (DNA [18]): Not Active
viability at 1 µM (DU-145 [19]): 87%
IC50 (A549): 2.51 µM
Activity (DU-145 [20]): 6.43%
IC50 (HeLa): 2.54 µM
viability at 2 µM (DU-145 [21]): 63.6%
Activity (DU-145 [22]): 6.43%
Activity (DNA [23]): Active
Activity (Calf thymus DNA [24]): 10 to 12%
Activity (DU-145 [25]): 5.57%
